Tests used:
BaF3 [1] = assay: Induction of cell cycle arrest in mouse BaF3 cells harbouring JAK2 […] mutant assessed as accumulation of cells at G0/G1 phase at 4 nM incubated for 24 hrs by propidium iodide staining based flow cytometry analysis (reference value: 56.85 %); assay type: functional
[2] = biological target: T1, Receptor-type tyrosine-protein kinase FLT3 (Homo sapiens, UniProt P36888); assay: Inhibition of FLT3 (unknown origin) in presence of Mg/ATP mixture by [gamma p33]-ATP based radiometric assay
T1 sequence (P36888 whole entry): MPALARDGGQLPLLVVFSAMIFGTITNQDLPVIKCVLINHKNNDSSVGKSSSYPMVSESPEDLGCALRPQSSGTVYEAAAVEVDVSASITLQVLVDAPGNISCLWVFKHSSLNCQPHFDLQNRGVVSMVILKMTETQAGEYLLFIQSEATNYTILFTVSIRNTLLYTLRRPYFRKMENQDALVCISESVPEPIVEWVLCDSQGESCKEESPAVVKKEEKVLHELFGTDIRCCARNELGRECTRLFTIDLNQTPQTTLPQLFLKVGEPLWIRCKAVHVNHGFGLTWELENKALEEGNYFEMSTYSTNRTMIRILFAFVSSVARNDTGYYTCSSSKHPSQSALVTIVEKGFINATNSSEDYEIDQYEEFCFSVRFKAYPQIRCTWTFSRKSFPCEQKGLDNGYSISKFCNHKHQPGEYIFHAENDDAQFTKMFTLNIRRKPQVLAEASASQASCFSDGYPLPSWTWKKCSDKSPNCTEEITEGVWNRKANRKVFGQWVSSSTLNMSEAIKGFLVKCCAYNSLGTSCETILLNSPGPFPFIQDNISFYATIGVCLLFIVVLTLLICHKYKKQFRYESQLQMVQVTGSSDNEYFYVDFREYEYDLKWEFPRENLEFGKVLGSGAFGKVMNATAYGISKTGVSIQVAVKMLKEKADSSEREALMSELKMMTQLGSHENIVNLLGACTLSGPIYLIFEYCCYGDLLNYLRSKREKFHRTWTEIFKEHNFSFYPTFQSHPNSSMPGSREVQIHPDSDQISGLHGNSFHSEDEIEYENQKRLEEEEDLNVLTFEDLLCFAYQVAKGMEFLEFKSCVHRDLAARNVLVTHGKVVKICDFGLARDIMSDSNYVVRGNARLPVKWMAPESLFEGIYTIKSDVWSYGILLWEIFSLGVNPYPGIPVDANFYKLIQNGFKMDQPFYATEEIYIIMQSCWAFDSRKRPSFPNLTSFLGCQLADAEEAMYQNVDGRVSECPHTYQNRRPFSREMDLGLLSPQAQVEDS
Procedure, shortened: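 IC50 values determined by Eurofins Discovery.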

BaF3 [3] = assay: Induction of apoptosis in mouse BaF3 cells harbouring JAK2 V617F mutant assessed as late apoptotic cells at 80 nM incubated for 24 hrs by Annexin V / propidium iodide staining based flow cytometry analysis (reference value: 12.2 %); assay type: functional
Procedure, shortened: (§1)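 Ba/F3 JAK2V617F cells exposed to compound at 20, 40, 80, 160 and 320 nM, then analysed for apoptosis by flow cytometry. Significance vs control by Dunnett's t test.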

BaF3 [4] = assay: Induction of cell cycle arrest in mouse BaF3 cells harbouring JAK2 […] mutant assessed as accumulation of cells at S phase at 4 nM incubated for 24 hrs by propidium iodide staining based flow cytometry analysis (reference value: 33.80 %); assay type: functional
BaF3 [5] = assay: Induction of apoptosis in mouse BaF3 cells harbouring JAK2 V617F mutant assessed as necrotic cells at 40 nM incubated for 24 hrs by Annexin V / propidium iodide staining based flow cytometry analysis (reference value: 0.64 %); assay type: functional; procedure, shortened: as §1
BaF3 [6] = assay: Induction of apoptosis in mouse BaF3 cells harbouring JAK2 V617F mutant assessed as late apoptotic cells at 160 nM incubated for 24 hrs by Annexin V / propidium iodide staining based flow cytometry analysis (reference value: 12.2 %); assay type: functional; procedure, shortened: as §1
BaF3 [7] = assay: Induction of cell cycle arrest in mouse BaF3 cells harbouring JAK2 […] mutant assessed as accumulation of cells at S phase at 2 nM incubated for 24 hrs by propidium iodide staining based flow cytometry analysis (reference value: 33.80 %); assay type: functional
BaF3 [8] = assay: Induction of apoptosis in mouse BaF3 cells harbouring JAK2 V617F mutant assessed as late apoptotic cells at 20 nM incubated for 24 hrs by Annexin V / propidium iodide staining based flow cytometry analysis (reference value: 12.2 %); assay type: functional; procedure, shortened: as §1
BaF3 [9] = assay: Induction of apoptosis in mouse BaF3 cells harbouring JAK2 V617F mutant assessed as late apoptotic cells at 320 nM incubated for 24 hrs by Annexin V / propidium iodide staining based flow cytometry analysis (reference value: 12.2 %); assay type: functional; procedure, shortened: as §1
BaF3 [10] = assay: Induction of apoptosis in mouse BaF3 cells harbouring JAK2 V617F mutant assessed as necrotic cells at 20 nM incubated for 24 hrs by Annexin V / propidium iodide staining based flow cytometry analysis (reference value: 0.64 %); assay type: functional; procedure, shortened: as §1
BaF3 [11] = assay: Induction of cell cycle arrest in mouse BaF3 cells harbouring JAK2 […] mutant assessed as accumulation of cells at G0/G1 phase at 8 nM incubated for 24 hrs by propidium iodide staining based flow cytometry analysis (reference value: 56.85 %); assay type: functional
BaF3 [12] = assay: Induction of cell cycle arrest in mouse BaF3 cells harbouring JAK2 […] mutant assessed as accumulation of cells at G0/G1 phase at 0.5 nM incubated for 24 hrs by propidium iodide staining based flow cytometry analysis (reference value: 56.85 %); assay type: functional
BaF3 [13] = assay: Induction of apoptosis in mouse BaF3 cells harbouring JAK2 V617F mutant assessed as viable cells at 320 nM incubated for 24 hrs by Annexin V / propidium iodide staining based flow cytometry analysis (reference value: 72.8 %); assay type: functional; details: read-out: Activity; procedure, shortened: as §1
BaF3 [14] = assay: Induction of apoptosis in mouse BaF3 cells harbouring JAK2 V617F mutant assessed as viable cells at 80 nM incubated for 24 hrs by Annexin V / propidium iodide staining based flow cytometry analysis (reference value: 72.8 %); assay type: functional; details: read-out: Activity; procedure, shortened: as §1
[15] = Selectivity ratio of IC50 for JAK3 (unknown origin) to IC50 for JAK2 (unknown origin)
BaF3 [16] = assay: Induction of cell cycle arrest in mouse BaF3 cells harbouring JAK2 […] mutant assessed as accumulation of cells at G0/G1 phase at 16 nM incubated for 24 hrs by propidium iodide staining based flow cytometry analysis (reference value: 56.85 %); assay type: functional
[17] = Selectivity ratio of IC50 for TYK2 (unknown origin) to IC50 for JAK2 (unknown origin)
[18] = biological target: Tyrosine-protein kinase JAK2 (Homo sapiens, UniProt O60674, V617F); assay: Inhibition of JAK2 V617F mutant in human SET2 cells; assay type: cell-based
Chain of Tyrosine-protein kinase JAK2 (O60674 whole entry V617F): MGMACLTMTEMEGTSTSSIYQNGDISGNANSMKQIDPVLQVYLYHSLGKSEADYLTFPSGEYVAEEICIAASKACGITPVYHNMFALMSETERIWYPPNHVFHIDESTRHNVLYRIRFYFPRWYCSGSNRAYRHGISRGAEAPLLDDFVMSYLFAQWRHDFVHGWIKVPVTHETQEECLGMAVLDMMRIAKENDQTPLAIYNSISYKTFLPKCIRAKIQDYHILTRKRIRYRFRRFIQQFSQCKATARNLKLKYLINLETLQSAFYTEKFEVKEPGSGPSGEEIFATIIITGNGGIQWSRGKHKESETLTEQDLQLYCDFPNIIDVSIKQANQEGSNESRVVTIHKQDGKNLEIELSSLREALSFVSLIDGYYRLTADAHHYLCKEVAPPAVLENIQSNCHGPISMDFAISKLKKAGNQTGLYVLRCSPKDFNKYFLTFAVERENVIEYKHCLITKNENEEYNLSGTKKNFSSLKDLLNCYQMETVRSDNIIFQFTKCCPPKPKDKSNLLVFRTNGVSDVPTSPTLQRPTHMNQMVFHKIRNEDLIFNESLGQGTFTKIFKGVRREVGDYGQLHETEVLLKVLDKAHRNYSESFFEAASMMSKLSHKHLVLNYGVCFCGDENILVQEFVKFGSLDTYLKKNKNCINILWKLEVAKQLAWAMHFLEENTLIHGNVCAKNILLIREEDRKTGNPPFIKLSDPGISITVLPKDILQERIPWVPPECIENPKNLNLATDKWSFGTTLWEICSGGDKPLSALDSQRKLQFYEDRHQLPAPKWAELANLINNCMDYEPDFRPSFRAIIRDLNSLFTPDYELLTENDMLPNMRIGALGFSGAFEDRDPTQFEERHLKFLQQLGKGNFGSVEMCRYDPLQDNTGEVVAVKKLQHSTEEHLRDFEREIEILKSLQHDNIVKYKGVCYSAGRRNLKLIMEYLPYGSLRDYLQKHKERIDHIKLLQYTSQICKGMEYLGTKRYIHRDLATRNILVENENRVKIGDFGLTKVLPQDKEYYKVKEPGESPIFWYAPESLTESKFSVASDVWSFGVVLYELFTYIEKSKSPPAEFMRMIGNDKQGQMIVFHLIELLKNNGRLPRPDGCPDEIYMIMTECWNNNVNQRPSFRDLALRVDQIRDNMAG
Procedure, shortened: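 Cell proliferation assay. IC50 is the concentration that inhibits proliferation by 50%, taken from dose–response curves. Mean ± SEM of at least three independent experiments.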

BaF3 [19] = assay: Induction of apoptosis in mouse BaF3 cells harbouring JAK2 V617F mutant assessed as viable cells at 160 nM incubated for 24 hrs by Annexin V / propidium iodide staining based flow cytometry analysis (reference value: 72.8 %); assay type: functional; details: read-out: Activity; procedure, shortened: as §1

Compound | Activity (BaF3 [1]) [%] | IC50 [2] [nM] | Activity (BaF3 [3]) [%] | Activity (BaF3 [4]) [%] | Activity (BaF3 [5]) [%] | Activity (BaF3 [6]) [%] | Activity (BaF3 [7]) [%] | Activity (BaF3 [8]) [%] | Activity (BaF3 [9]) [%] | Activity (BaF3 [10]) [%] | Activity (BaF3 [11]) [%] | Activity (BaF3 [12]) [%] | viability at 0.32 µM (BaF3 [13]) [%] | viability at 0.08 µM (BaF3 [14]) [%] | Ratio IC50 [15] | Activity (BaF3 [16]) [%] | Ratio IC50 [17] | IC50 [18] [nM] | viability at 0.16 µM (BaF3 [19]) [%]
C=CS(=O)(=O)NCc1ccc(Nc2ncc(C)c(-c3cnn(C(C)C)c3)n2)cc1 | 62.95 | 467 | 38.7 | 29.44 | 3.27 | 35.8 | 30.58 | 20 | 40.1 | 1.61 | 63.86 | 59.23 | 24.5 | 22.3 | 54.6 | 69.31 | 41.2 | 44.3 | 22.9
Cc1cnc(Nc2ccc3c(c2)CCN(C(=O)/C=C/CN(C)C)C3)nc1-c1cnn(C(C)C)c1 | 57.34 | 62 | 25.4 | 33.33 | 0.89 | 30.7 | 27.94 | 12 | 35.2 | 1.04 | 58.82 | 55.96 | 14.3 | 38.8 | 31 | 59.42 | 25 | 475 | 19.4

Reference: ChEMBL document CHEMBL5325511, “Discovery of N-(4-(Aminomethyl)phenyl)-5-methylpyrimidin-2-amine Derivatives as Potent and Selective JAK2 Inhibitors” (ACS Med Chem Lett, 2023)
